Test results reported in ChEMBL document CHEMBL4359903, “1,2,4-Oxadiazole derivatives targeting EGFR and c-Met degradation in TKI resistant NSCLC” (Eur J Med Chem, 2019).
Calls of active or inactive are those of the source. The rule behind the calls is not given here.

How the values were obtained:
[1] = tested on: Epidermal growth factor receptor (Homo sapiens), P00533 [G719A,T790M]; assay: Induction of EGFR G719A/T790M mutant degradation in human CL97 cells assessed as reduction in Akt phosphorylation at 0.4 to 0.8 uM incubated for 48 hrs by Western blot analysis; type: cell-based
Outline: (§1)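 After 48 h treatment, cells were scraped and lysed in 1% SDS, 50 mM Tris-HCl pH 8.0, 10 mM EDTA with protease and phosphatase inhibitors. Lysates sonicated, protein measured by BCA, equal amounts run on SDS-PAGE and blotted to nitrocellulose. Primary antibodies (EGFR, c-Met, S473-Akt, Akt, GAPDH) used at 1:1000 overnight at 4 °C, HRP secondaries at 1:5000, ECL detection.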

[2] = molecular target: Hepatocyte growth factor receptor (Homo sapiens) (UniProt P08581); assay: Induction of c-MET degradation in human MDA-MB-231 cells assessed as reduction in c-Met expression incubated for 48 hrs by immunoblot analysis; type: cell-based; outline: as §1
NCI-H1975 [3] = assay: Antiproliferative activity against human NCI-H1975 cells harbouring EGFR L858R/T790M double mutant assessed as reduction in cell viability incubated for 72 hrs by MTT assay; type: functional, cell-based; settings: NCI-H1975, 72 h
Homo sapiens = organism: Homo sapiens; assay: Cell cycle arrest in human CL68 cells harbouring EGFR delE746-A750/T790M mutant assessed as increase in cells accumulation at G2/M phase at 0.4 to 0.8 uM incubated for 48 hrs by propidium iodide based flow cytometry; type: functional
Outline: (§2)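 Cells plated at 3 × 10^5 per 6-cm dish and left overnight, then treated for 24 h and 48 h. Pellets fixed in 70% ethanol and stained with 40 µg/ml propidium iodide plus 20 µg/ml RNase A, 30 min on ice in the dark. DNA content read on a FACSCalibur flow cytometer.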

[4] = tested on: Epidermal growth factor receptor (Homo sapiens), P00533 [G719A,T790M]; assay: Induction of EGFR G719A/T790M mutant degradation in human CL97 cells assessed as reduction in EGFR expression at 0.2 to 0.6 uM incubated for 48 hrs by Western blot analysis; type: cell-based; outline: as §1
[5] = molecular target: Hepatocyte growth factor receptor (Homo sapiens) (UniProt P08581); assay: Induction of c-MET degradation in human CL68 cells harbouring EGFR delE746-A750/T790M assessed as reduction in c-Met expression at 0.2 to 0.6 uM incubated for 48 hrs by Western blot analysis; type: cell-based; outline: as §1
PC-9 = assay: Antiproliferative activity against human PC9 cells harbouring EGFR delE746-A750 mutant assessed as reduction in cell viability incubated for 48 hrs by MTT assay; type: functional, cell-based; settings: PC-9, 48 h
Outline: (§3)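 Cells seeded at 5000 per well in 10% FBS and left overnight, then exposed to agent or DMSO in 5% FBS for 48 h. MTT added for 1 h, dye dissolved in DMSO, absorbance read at 570 nm. Viability given as percent of vehicle control. At least three independent experiments, means ± SD.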

NCI-H1975 [6] = assay: Antitumor activity against human NCI-H1975 cells harbouring EGFR L858R/T790M double mutant xenografted in athymic Nude-Foxn1nu BALB/c mouse assessed as reduction in c-Met expression in tumor lysates administered once daily via oral gavage for 20 days measured on day 20 by Western blot analysis; type: functional; settings: Neoplasm, Lysate
Outline: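 H1975 xenografts in nude mice gavaged daily for 20 days with vehicle, 50 or 150 mg/kg. At study end mice were killed by CO2, and tumor lysates from four representative tumors per group were immunoblotted for EGFR and c-Met. Band intensities quantified by densitometry.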

[7] = Antiproliferative activity against human CL68 cells harbouring EGFR delE746-A750/T790M mutant assessed as reduction in cell viability incubated for 48 hrs by MTT assay; type: functional, cell-based; outline: as §3
[8] = molecular target: Hepatocyte growth factor receptor (Homo sapiens) (UniProt P08581); assay: Induction of c-MET degradation in wild type human A549 cells assessed as reduction in c-Met expression at 0.2 to 0.6 uM incubated for 48 hrs by immunoblot analysis; type: cell-based; outline: as §1
[9] = molecular target: Hepatocyte growth factor receptor (Homo sapiens) (UniProt P08581); assay: Induction of c-MET degradation in human PC9 cells harbouring EGFR delE746-A750 assessed as reduction in c-Met expression at 0.2 to 0.6 uM incubated for 48 hrs by Western blot analysis; type: cell-based; outline: as §1
[10] = tested on: Epidermal growth factor receptor (Homo sapiens), P00533 [L858R,T790M]; assay: Induction of EGFR L858R/T790M double mutant degradation in human NCI-H1975 cells assessed as reduction in Akt phosphorylation at 0.2 to 0.6 uM incubated for 48 hrs by Western blot analysis; type: cell-based; outline: as §1
NCI-H1975 [11] = assay: Cell cycle arrest in human NCI-H1975 cells harbouring EGFR L858R/T790M double mutant assessed as increase in cells accumulation at G2/M phase at 0.2 to 0.6 uM incubated for 48 hrs by propidium iodide based flow cytometry; type: functional; outline: as §2
[12] = molecular target: Epidermal growth factor receptor (Homo sapiens) (UniProt P00533); assay: Induction of EGFR degradation in wild type human A549 cells assessed as reduction in EGFR expression 0.2 to 0.6 uM incubated for 48 hrs by Western blot analysis; type: cell-based; outline: as §1
[13] = tested on: Epidermal growth factor receptor (Homo sapiens), P00533 [UNDEFINED MUTATION]; assay: Induction of EGFR E746-A750 deletion mutant degradation in human PC9 cells assessed as reduction in Akt phosphorylation at 0.4 to 0.8 uM incubated for 48 hrs by Western blot analysis; type: cell-based; settings: 0.2 to 0.6 uM, in the assay text read “0.2 to 0.6 uM” for “0.4 to 0.8 uM”; outline: as §1
A549 = assay: Antiproliferative activity against wild type human A549 cells assessed as reduction in cell viability incubated for 48 hrs by MTT assay; type: functional, cell-based; settings: A549, 48 h; outline: as §3
[14] = molecular target: Epidermal growth factor receptor (Homo sapiens) (UniProt P00533); assay: Induction of EGFR degradation in human MDA-MB-231 cells assessed as reduction in EGFR expression incubated for 48 hrs by immunoblot analysis; type: cell-based; outline: as §1
NCI-H1975 [15] = assay: Antitumor activity against human NCI-H1975 cells harbouring EGFR L858R/T790M double mutant xenografted in orally dosed athymic Nude-Foxn1nu BALB/c mouse assessed as tumor growth inhibition administered once daily via gavage for 20 days measured twice a week by caliper method; type: functional, organism-based
Outline: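 Female Balb/c nude mice, 5 weeks old, injected subcutaneously in the right flank with 10^6 H1975 cells in 0.1 ml. Randomized at about 50 mm3, n = 8 per group. Gavaged once daily for 20 days with vehicle (10% DMSO/0.1% Tween 80/0.5% methylcellulose in sterile water) or 50 or 150 mg/kg. Calipers, V = width² × length × 0.52; volume and body weight twice weekly; Student's t-test.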

[16] = Antiproliferative activity against human CL68 cells harbouring EGFR delE746-A750/T790M mutant assessed as reduction in cell viability incubated for 72 hrs by MTT assay; type: functional, cell-based
NCI-H1975 [17] = assay: Antitumor activity against human NCI-H1975 cells harbouring EGFR L858R/T790M double mutant xenografted in athymic Nude-Foxn1nu BALB/c mouse assessed as tumor growth inhibition at 50 mg/kg, po administered once daily via gavage for 20 days measured twice a week by caliper method relative to control; type: functional; settings: 480 h, read-out: TGI
[18] = tested on: Epidermal growth factor receptor (Homo sapiens), P00533 [UNDEFINED MUTATION]; assay: Induction of EGFR E746-A750 deletion/T790M mutant degradation in human CL68 cells assessed as Akt phosphorylation at 0.4 to 0.8 uM incubated for 48 hrs by Western blot analysis; type: cell-based; outline: as §1

Hepatocyte growth factor receptor (Homo sapiens), sequence (P08581 whole entry): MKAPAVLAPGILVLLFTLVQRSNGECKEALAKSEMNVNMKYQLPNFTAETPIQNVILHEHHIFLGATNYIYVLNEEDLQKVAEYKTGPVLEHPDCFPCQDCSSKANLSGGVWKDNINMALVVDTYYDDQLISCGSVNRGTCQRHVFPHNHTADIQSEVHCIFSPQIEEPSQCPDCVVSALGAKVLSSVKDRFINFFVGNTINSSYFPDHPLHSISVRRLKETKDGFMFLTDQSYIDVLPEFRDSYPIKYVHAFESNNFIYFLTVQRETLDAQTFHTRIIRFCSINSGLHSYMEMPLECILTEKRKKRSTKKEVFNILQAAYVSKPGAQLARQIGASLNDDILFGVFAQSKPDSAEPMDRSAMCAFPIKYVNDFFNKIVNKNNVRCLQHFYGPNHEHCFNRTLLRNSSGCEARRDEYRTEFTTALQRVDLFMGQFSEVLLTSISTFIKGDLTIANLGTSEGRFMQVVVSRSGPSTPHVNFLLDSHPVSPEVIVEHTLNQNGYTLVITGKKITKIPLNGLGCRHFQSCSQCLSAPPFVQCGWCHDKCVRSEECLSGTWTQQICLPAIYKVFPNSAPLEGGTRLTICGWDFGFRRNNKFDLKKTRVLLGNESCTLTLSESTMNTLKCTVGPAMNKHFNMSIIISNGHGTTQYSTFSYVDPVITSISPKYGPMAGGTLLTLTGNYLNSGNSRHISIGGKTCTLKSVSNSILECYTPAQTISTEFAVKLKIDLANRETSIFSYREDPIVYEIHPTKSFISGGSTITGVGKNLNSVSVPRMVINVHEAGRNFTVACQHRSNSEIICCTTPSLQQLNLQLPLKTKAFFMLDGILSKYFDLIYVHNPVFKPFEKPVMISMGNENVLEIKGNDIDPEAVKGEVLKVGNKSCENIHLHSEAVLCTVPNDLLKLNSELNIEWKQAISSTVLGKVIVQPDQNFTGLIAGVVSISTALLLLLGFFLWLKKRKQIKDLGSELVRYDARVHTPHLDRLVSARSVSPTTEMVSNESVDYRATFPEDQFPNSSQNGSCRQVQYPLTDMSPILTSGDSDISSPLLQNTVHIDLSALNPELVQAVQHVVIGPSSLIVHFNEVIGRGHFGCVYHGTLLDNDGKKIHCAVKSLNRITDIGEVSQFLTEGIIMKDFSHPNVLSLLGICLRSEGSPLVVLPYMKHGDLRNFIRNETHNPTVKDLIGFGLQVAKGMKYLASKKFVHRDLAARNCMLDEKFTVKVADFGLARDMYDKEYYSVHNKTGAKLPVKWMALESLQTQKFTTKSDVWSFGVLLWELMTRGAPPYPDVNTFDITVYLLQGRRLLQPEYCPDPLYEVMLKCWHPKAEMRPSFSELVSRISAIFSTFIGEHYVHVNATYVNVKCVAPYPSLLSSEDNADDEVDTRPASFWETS

Activity [1]: Active
Activity [2]: Active
IC50 (NCI-H1975 [3]): 300 nM
Activity [4]: Active
Activity [5]: Active
IC50 (PC-9): 600 nM
Activity [8]: Active
Activity [9]: Active
Activity [10]: Active
Activity [12]: Active
Activity [13]: Active
IC50 (A549): 300 nM
Activity [14]: Active
Activity [18]: inactive
Compound: O=C(Nc1cccc(-c2nc(-c3ccc(NC(=O)c4cccnc4)cc3Cl)no2)c1)Nc1ccc(NC(=O)C2CC2)c(C(F)(F)F)c1
Activity (Homo sapiens): Active
Activity (NCI-H1975 [6]): Dose-dependent effect
IC50 [7]: 500 nM
Activity (NCI-H1975 [11]): Active
TGI (NCI-H1975 [15]): Dose-dependent effect
IC50 [16]: 400 nM
inhibition in vivo at 50 mg/kg (NCI-H1975 [17]): 29 to 37%
